Measurements taken from ChEMBL document CHEMBL1828561, “Identification of a potent and selective free fatty acid receptor 1 (FFA1/GPR40) agonist with favorable physicochemical and in vitro ADME properties” (J Med Chem, 2011).
Converted amounts (≈) assume the structure as drawn.

Tested on: not listed separately
Assay: Apparent permeability from apical to basolateral side of human Caco2/TC7 cells
Type: ADME, cell-based
Settings: Caco-2
Summary of the method: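 Caco-2 TC7 monolayers, apical to basolateral transport at pH 6.5 apical/7.4 basolateral.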

Row | Papp A→B | Structure (SMILES)
1 | 870 nm/s | Cc1ccccc1C#Cc1ccc(CCC(=O)O)cc1

Tested on: not listed separately
Assay: Chemical stability of the compound in PBS at 37 degC for 12 days
Type: physicochemical
Settings: read-out: Stability
Summary of the method: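 Stability followed in PBS at 37 °C over 12 days.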

Row | remaining at 288 h | Structure (SMILES)
2 | 99.9% | Cc1ccccc1C#Cc1ccc(CCC(=O)O)cc1

Tested on: not listed separately
Assay: Plasma protein binding in human
Type: ADME, cell-free
Settings: read-out: PPB (converted)

Row | fraction unbound | Structure (SMILES)
3 | 0.023 | Cc1ccccc1C#Cc1ccc(CCC(=O)O)cc1

Tested on: Liver
Assay: Metabolic stability in human liver S9 fraction
Type: ADME, subcellular
Settings: not given

Row | Stability | Structure (SMILES)
4 | 26% | Cc1ccccc1C#Cc1ccc(CCC(=O)O)cc1

Tested on: not listed separately
Assay: Permeability across methotrexate treated human HT-29 cells assessed as compound recovery
Type: ADME, cell-based
Settings: read-out: Activity
Summary of the method: (§1)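 HT29-MTX mucus-producing cells, passage 32, grown 23 days (TEER > 750 Ω cm²). Compound at 100 μM (10 mM DMSO stock diluted 1:100 in buffer). […] Non-permeated drug measured for recovery. Monolayer integrity checked by 20 μM carboxyfluorescein after 1 h and TEER.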

Row | recovery | Structure (SMILES)
5 | 80% | CC(C(=O)O)c1cccc(C(=O)c2ccccc2)c1 (centres undefined) [KETOPROFEN]

Tested on: not listed separately
Assay: Octanol-water partition coefficient, log D of the compound at pH 7.4 by HPLC analysis
Type: physicochemical
Settings: not given
Summary of the method: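 Distribution between n-octanol and water (PBS), pH 7.4, determined experimentally.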

Row | logD | Structure (SMILES)
6 | 2.34 | Cc1ccccc1C#Cc1ccc(CCC(=O)O)cc1

Target: T1, Free fatty acid receptor 1 (Homo sapiens, UniProt O14842)
Assay: Agonist activity at human FFA1 receptor expressed in human 1321N1 cells assessed as calcium mobilization by fluorescence spectrophotometry
Type: functional, cell-based
Settings: not given

T1 sequence (O14842 whole entry): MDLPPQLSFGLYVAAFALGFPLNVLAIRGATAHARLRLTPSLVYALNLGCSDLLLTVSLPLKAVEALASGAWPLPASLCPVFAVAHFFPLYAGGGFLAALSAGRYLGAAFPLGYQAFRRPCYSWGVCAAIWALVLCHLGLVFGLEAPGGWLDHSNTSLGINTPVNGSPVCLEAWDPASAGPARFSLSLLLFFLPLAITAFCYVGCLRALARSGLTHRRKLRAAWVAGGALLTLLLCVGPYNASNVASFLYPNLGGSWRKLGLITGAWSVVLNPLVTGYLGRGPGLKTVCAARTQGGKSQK

Row | Structure (SMILES) | EC50
7 | O=C(O)CCc1ccc(C#Cc2ccnc(Cl)c2)cc1 | 0.295 µM
8 | Cc1c(C#Cc2ccc(CCC(=O)O)cc2)ccnc1F | 0.12 µM
9 | Cc1cnc(F)c(C#Cc2ccc(CCC(=O)O)cc2)c1 | 0.661 µM
10 | O=C(O)CCc1ccc(C#Cc2ccnc(Cl)n2)cc1 | 9.12 µM
11 | COc1cc(C#Cc2ccc(CCC(=O)O)cc2)ccn1 | 0.525 µM
12 | O=C(O)CCc1ccc(C#Cc2ccnc(Oc3ccccc3)c2)cc1 | 0.479 µM
13 | COc1nccc(C#Cc2ccc(CCC(=O)O)cc2)n1 | 9.55 µM
14 | O=C(O)CCc1ccc(C#Cc2ccnc3cc(Cl)ccc23)cc1 | 0.0794 µM
15 | Cc1cnc(Cl)nc1C#Cc1ccc(CCC(=O)O)cc1 | 4.27 µM
16 | Cc1ccccc1C#Cc1ccc(CCC(=O)O)cc1 | 0.0457 µM
17 | O=C(O)CCc1ccc(C#Cc2ccnc(-c3ccccc3)c2)cc1 | 0.186 µM
18 | O=C(O)CCc1ccc(C#Cc2ccccn2)cc1 | 13.2 µM
19 | Cc1cccc(C#Cc2ccc(CCC(=O)O)cc2)n1 | 6.17 µM
20 | O=C(O)CCc1ccc(C#Cc2cccnc2Cl)cc1 | 0.603 µM
21 | O=C(O)CCc1ccc(C#Cc2cccnc2)cc1 | 6.03 µM

Other lines, results leading:

Row | EC50 | Structure (SMILES)
22 | 0.708 µM | O=C(O)CCc1ccc(C#Cc2ccc(Cl)nc2)cc1
23 | 0.178 µM | Cc1cnc(F)cc1C#Cc1ccc(CCC(=O)O)cc1
24 | 0.513 µM | O=C(O)CCc1ccc(C#Cc2ccnc(F)c2)cc1
25 | 0.0437 µM | Cc1c(C#Cc2ccc(CCC(=O)O)cc2)cc(Cl)nc1Cl
26 | 4.07 µM | O=C(O)CCc1ccc(C#Cc2ccncc2)cc1
27 | 3.89 µM | O=C(O)CCc1ccc(C#Cc2cncs2)cc1
28 | 0.251 µM | O=C(O)CCc1ccc(C#Cc2cccs2)cc1
29 | 2.75 µM | Cc1cc(C#Cc2ccc(CCC(=O)O)cc2)nc(Cl)n1
30 | 1.07 µM | Cc1ccccc1-c1cc(C#Cc2ccc(CCC(=O)O)cc2)ccn1
31 | 0.135 µM | Cc1c(C#Cc2ccc(CCC(=O)O)cc2)ccnc1Cl
32 | 0.316 µM | C=CCc1c(C#Cc2ccc(CCC(=O)O)cc2)ccnc1Cl
33 | 0.794 µM | O=C(O)CCc1ccc(C#Cc2ccnc(Cl)c2Cc2ccccc2)cc1
34 | 0.0759 µM | Cc1ccsc1C#Cc1ccc(CCC(=O)O)cc1

Target: T1, Free fatty acid receptor 1
Assay: Agonist activity at human FFA1 receptor expressed in human 1321N1 cells assessed as calcium mobilization by fluorescence spectrophotometry relative to 10 uM TUG-20
Type: functional, cell-based
Settings: not given
Summary of the method: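 Human FFA1 stably expressed in 1321N1 cells kept under G418 selection, 30000–40000 cells/well. After 24 h, washed in Krebs-HEPES pH 7.4 and loaded 1 h at 37 °C with 1.5 μM Oregon Green 488 BAPTA-1/AM. Compound injected at 10-fold concentration at 37 °C; fluorescence ex 485/em 520 nm over 50 × 0.4 s. Efficacy as % of maximal response to 10 μM TUG-20.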

Row | Structure (SMILES) | Efficacy
35 | O=C(O)CCc1ccc(C#Cc2ccnc(Cl)c2)cc1 | 94%
36 | Cc1c(C#Cc2ccc(CCC(=O)O)cc2)ccnc1F | 101%
37 | Cc1cnc(F)c(C#Cc2ccc(CCC(=O)O)cc2)c1 | 98%
38 | O=C(O)CCc1ccc(C#Cc2ccnc(Cl)n2)cc1 | 131%
39 | COc1cc(C#Cc2ccc(CCC(=O)O)cc2)ccn1 | 98%
40 | O=C(O)CCc1ccc(C#Cc2ccnc(Oc3ccccc3)c2)cc1 | 94%
41 | COc1nccc(C#Cc2ccc(CCC(=O)O)cc2)n1 | 109%
42 | O=C(O)CCc1ccc(C#Cc2ccnc3cc(Cl)ccc23)cc1 | 125%
43 | Cc1cnc(Cl)nc1C#Cc1ccc(CCC(=O)O)cc1 | 121%
44 | Cc1ccccc1C#Cc1ccc(CCC(=O)O)cc1 | 102%
45 | O=C(O)CCc1ccc(C#Cc2ccnc(-c3ccccc3)c2)cc1 | 97%
46 | O=C(O)CCc1ccc(C#Cc2ccccn2)cc1 | 98%
47 | Cc1cccc(C#Cc2ccc(CCC(=O)O)cc2)n1 | 108%
48 | O=C(O)CCc1ccc(C#Cc2cccnc2Cl)cc1 | 91%
49 | O=C(O)CCc1ccc(C#Cc2cccnc2)cc1 | 96%
50 | Cc1cc(C#Cc2ccc(CCC(=O)O)cc2)ccn1 | 102%

The remaining lines, values ahead:

Row | Efficacy | Structure (SMILES)
51 | 98% | O=C(O)CCc1ccc(C#Cc2ccc(Cl)nc2)cc1
52 | 99% | Cc1cnc(F)cc1C#Cc1ccc(CCC(=O)O)cc1
53 | 98% | O=C(O)CCc1ccc(C#Cc2ccnc(F)c2)cc1
54 | 91% | Cc1c(C#Cc2ccc(CCC(=O)O)cc2)cc(Cl)nc1Cl
55 | 96% | O=C(O)C1CC1c1ccc(C#Cc2cc(Cl)nc(Cl)c2)cc1 (racemic)
56 | 100% | O=C(O)CCc1ccc(C#Cc2ccncc2)cc1
57 | 99% | O=C(O)CCc1ccc(C#Cc2cncs2)cc1
58 | 97% | O=C(O)CCc1ccc(C#Cc2cccs2)cc1
59 | 110% | Cc1cc(C#Cc2ccc(CCC(=O)O)cc2)nc(Cl)n1
60 | 92% | Cc1ccccc1-c1cc(C#Cc2ccc(CCC(=O)O)cc2)ccn1
61 | 101% | Cc1c(C#Cc2ccc(CCC(=O)O)cc2)ccnc1Cl
62 | 97% | C=CCc1c(C#Cc2ccc(CCC(=O)O)cc2)ccnc1Cl
63 | 101% | O=C(O)CCc1ccc(C#Cc2ccnc(Cl)c2Cc2ccccc2)cc1
64 | 87% | O=C(O)CCc1ccc(C#Cc2ncccc2[N+](=O)[O-])cc1
65 | 100% | Cc1ccsc1C#Cc1ccc(CCC(=O)O)cc1

Tested on: not listed separately
Assay: Aqueous solubility of the compound in PBS at pH 7.4
Type: physicochemical
Settings: not given
Summary of the method: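 Solubility measured in PBS at pH 7.4.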

Row | solubility | Structure (SMILES)
66 | 174 µM (≈ 46 µg/mL) | Cc1ccccc1C#Cc1ccc(CCC(=O)O)cc1

Tested on: not listed separately
Assay: Inhibition of P-glycoprotein at 100 uM
Settings: not given
Summary of the method: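 P-glycoprotein inhibition tested at 100 μM compound.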

Row | inhibition | Structure (SMILES)
67 | 6.6% | Cc1ccccc1C#Cc1ccc(CCC(=O)O)cc1

Tested on: not listed separately
Assay: Octanol-phosphate buffer partition coefficient, log D of the compound at pH 7.4 by HPLC analysis
Type: physicochemical
Settings: not given

Row | logD | Structure (SMILES)
68 | 2.34 | Cc1ccccc1C#Cc1ccc(CCC(=O)O)cc1

Target: CYP3A4 (Homo sapiens, UniProt P08684)
Assay: Inhibition of CYP3A4 at 10 uM
Type: ADME
Settings: not given

Chain of CYP3A4 (P08684 whole entry): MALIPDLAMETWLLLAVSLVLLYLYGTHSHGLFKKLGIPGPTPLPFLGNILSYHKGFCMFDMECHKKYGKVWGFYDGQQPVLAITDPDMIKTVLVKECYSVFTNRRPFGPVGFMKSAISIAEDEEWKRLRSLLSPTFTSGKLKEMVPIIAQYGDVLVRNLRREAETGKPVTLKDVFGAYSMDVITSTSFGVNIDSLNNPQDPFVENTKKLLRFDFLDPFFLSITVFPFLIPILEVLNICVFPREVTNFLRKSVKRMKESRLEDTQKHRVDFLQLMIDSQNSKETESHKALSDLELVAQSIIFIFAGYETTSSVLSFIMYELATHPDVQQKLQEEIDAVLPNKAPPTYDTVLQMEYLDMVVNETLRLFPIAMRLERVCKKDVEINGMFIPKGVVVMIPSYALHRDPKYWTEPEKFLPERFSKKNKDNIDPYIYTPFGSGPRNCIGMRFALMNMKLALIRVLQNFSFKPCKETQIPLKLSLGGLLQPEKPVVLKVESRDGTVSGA

Row | inhibition at 10 µM | Structure (SMILES)
69 | -4% | Cc1ccccc1C#Cc1ccc(CCC(=O)O)cc1

Target: CYP2D6 (Homo sapiens, UniProt P10635)
Assay: Inhibition of CYP2D6 at 10 uM
Type: ADME
Settings: not given

Chain of CYP2D6 (P10635 whole entry): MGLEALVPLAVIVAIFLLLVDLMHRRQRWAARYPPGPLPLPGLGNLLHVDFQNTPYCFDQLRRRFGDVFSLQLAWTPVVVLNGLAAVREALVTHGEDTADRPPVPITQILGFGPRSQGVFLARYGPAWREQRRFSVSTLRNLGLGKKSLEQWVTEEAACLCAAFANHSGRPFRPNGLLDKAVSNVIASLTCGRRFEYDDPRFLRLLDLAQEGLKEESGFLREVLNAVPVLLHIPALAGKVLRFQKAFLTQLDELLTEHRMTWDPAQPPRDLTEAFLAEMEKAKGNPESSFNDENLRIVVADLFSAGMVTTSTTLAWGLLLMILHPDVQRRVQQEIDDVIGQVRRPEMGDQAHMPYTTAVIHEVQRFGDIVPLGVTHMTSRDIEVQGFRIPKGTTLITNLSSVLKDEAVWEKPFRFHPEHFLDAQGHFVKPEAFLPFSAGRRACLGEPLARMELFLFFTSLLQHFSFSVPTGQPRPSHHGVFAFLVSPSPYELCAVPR

Row | inhibition at 10 µM | Structure (SMILES)
70 | 0% | Cc1ccccc1C#Cc1ccc(CCC(=O)O)cc1

Target: T2, CYP1A2 (Homo sapiens, UniProt P05177)
T2 sequence (P05177 whole entry): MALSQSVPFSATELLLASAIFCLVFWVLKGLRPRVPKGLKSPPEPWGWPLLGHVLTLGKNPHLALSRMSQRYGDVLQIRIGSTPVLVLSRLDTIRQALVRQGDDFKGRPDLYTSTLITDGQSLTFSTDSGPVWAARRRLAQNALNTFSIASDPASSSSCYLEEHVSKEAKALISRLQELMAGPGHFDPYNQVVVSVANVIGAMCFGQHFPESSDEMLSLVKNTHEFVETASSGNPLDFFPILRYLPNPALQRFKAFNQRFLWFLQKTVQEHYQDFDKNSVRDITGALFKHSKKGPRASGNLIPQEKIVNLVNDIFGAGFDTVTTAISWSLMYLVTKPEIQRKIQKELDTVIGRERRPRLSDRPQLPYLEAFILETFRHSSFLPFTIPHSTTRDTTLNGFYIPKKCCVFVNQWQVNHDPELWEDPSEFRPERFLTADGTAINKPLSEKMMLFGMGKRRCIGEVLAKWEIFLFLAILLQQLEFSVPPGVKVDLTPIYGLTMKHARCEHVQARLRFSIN
Assay: Inhibition of CYP1A2 at 10 uM
Type: ADME
Settings: not given

Row | inhibition at 10 µM | Structure (SMILES)
71 | -8% | Cc1ccccc1C#Cc1ccc(CCC(=O)O)cc1

Target: CYP2C19 (Homo sapiens, UniProt P33261)
Assay: Inhibition of CYP2C19 at 10 uM
Type: ADME
Settings: not given

Chain of CYP2C19 (P33261 whole entry): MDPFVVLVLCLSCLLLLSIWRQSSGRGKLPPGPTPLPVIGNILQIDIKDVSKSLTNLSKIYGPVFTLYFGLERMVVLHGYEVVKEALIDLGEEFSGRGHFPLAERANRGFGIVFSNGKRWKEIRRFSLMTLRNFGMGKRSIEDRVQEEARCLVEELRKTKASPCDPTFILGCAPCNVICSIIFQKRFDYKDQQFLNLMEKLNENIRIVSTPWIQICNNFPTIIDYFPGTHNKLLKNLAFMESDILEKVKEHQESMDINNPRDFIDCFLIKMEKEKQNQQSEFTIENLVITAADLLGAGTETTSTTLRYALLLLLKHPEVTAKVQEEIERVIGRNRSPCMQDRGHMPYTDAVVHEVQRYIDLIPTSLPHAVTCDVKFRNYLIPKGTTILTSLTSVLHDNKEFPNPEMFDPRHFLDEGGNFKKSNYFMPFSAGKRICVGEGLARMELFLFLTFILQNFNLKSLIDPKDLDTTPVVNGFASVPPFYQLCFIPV

Row | inhibition at 10 µM | Structure (SMILES)
72 | -1% | Cc1ccccc1C#Cc1ccc(CCC(=O)O)cc1

Target: CYP2C9 (Homo sapiens, UniProt P11712)
Assay: Inhibition of CYP2C9 at 10 uM
Type: ADME
Settings: not given

Chain of CYP2C9 (P11712 whole entry): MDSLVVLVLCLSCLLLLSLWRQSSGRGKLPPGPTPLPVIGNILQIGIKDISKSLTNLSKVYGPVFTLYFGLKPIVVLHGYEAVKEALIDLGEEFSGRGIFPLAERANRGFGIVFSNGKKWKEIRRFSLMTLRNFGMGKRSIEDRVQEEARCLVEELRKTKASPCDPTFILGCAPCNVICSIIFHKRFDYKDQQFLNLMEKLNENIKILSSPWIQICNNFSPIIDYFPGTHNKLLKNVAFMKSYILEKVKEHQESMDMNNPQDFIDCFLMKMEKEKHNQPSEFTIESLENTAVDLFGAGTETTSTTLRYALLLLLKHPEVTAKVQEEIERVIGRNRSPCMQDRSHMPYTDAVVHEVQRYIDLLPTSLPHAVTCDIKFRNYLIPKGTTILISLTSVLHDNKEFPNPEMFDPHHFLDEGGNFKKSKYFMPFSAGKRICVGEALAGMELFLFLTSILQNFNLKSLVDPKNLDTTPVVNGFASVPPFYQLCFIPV

Row | inhibition at 10 µM | Structure (SMILES)
73 | -25% | Cc1ccccc1C#Cc1ccc(CCC(=O)O)cc1

Tested on: not listed separately
Assay: Apparent permeability across methotrexate treated human HT-29 cells
Type: ADME, cell-based
Settings: not given
Summary of the method: as §1

Row | Papp | Structure (SMILES)
74 | 151 nm/s | CC(C(=O)O)c1cccc(C(=O)c2ccccc2)c1 (centres undefined) [KETOPROFEN]
